Measured values as given in ChEMBL document CHEMBL1932986, “Synthesis and in vitro antimycobacterial activity of compounds derived from (R)- and (S)-2-amino-1-butanol - The crucial role of the configuration” (Eur J Med Chem, 2012).
In brackets after ≈: the same amount, converted by molar mass. Activity calls are given as the source filed them. The rule behind the calls is not given here.

Key:
[1] = system: Mycobacterium tuberculosis; test: Ratio of ethambutol dihydrochloride MIC to compound MIC for Mycobacterium tuberculosis H37Rv; type: functional
Priestia megaterium [2] = test: Antibacterial activity against Bacillus megaterium NRRL 1353895 at 50 mg/ml after 24 hrs by agar diffusion test; type: functional
Procedure, shortened: (§1)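 Agar diffusion: wells in agar filled with […] DMSO solution of compound at various concentrations; diameter of clear zone around application point measured. Bacteria grown 24 h at 37 °C on nutrient agar. Compounds first screened at 50 mg/ml; those active then tested at lower concentrations. Bracketed value = lowest concentration (mg/ml) giving zone >11 mm, reported only if activity retained at ≤1.25 mg/ml.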

Bacillus subtilis [3] = test: Antibacterial activity against Bacillus subtilis ATCC 6633 at 50 mg/ml after 24 hrs by agar diffusion test; type: functional; conditions: for zone of inhibition at 50000 µg/mL: ATCC 6633, 24 h, read-out: DIZ; procedure, shortened: as §1
Bacillus mycoides [4] = test: Antibacterial activity against Bacillus mycoides DSMZ 274 at 50 mg/ml after 24 hrs by agar diffusion test; type: functional; procedure, shortened: as §1
Micrococcus luteus [5] = test: Antibacterial activity against Micrococcus luteus ATCC 9631 at 50 mg/ml after 24 hrs by agar diffusion test; type: functional; procedure, shortened: as §1
Micrococcus luteus [6] = test: Antibacterial activity against Sarcina lutea ATCC 9341 at 50 mg/ml after 24 hrs by agar diffusion test; type: functional
Procedure, shortened: (§2)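 Agar diffusion: bacteria grown 24 h at 37 °C on nutrient agar. Wells in the agar are filled with […] of compound solution in DMSO at various concentrations. The diameter of the clear zone around the application point is measured. Bracketed values give the lowest concentration (mg/ml) that produces a zone >11 mm. A first screen is run at 50 mg/ml.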

[7] = system: Mycobacterium tuberculosis; test: Antimycobacterial activity against Mycobacterium tuberculosis H37Rv after 45 days; type: functional
Procedure, shortened: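 Canetti proportion method. Compound in DMSO is added to Löwenstein–Jensen egg medium before coagulation (30 min, 85 °C), tested at three levels plus a lower one where needed. Tubes are inoculated with H37Rv at 10⁵ cells/ml and incubated 45 days at 37 °C. Colony counts versus drug-free control give percentage inhibition.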

Candida tropicalis [8] = test: Antifungal activity against Candida tropicalis ATCC 20336 at 50 mg/ml after 72 hrs by agar diffusion test; type: functional
Procedure, shortened: (§3)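 Agar diffusion: yeasts grown on yeast peptone dextrose agar and fungi on potato dextrose agar. Wells are filled with […] of compound solution in DMSO at various concentrations, and the clear-zone diameter is measured. Bracketed values give the lowest concentration (mg/ml) that produces a zone >11 mm. A first screen is run at 50 mg/ml.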

Saccharomyces cerevisiae [9] = test: Antifungal activity against Saccharomyces cerevisiae ATCC 9763 at 50 mg/ml after 72 hrs by agar diffusion test; type: functional; procedure, shortened: as §3
Staphylococcus aureus [10] = test: Antibacterial activity against Staphylococcus aureus NRRL B 313 at 50 mg/ml after 24 hrs by agar diffusion test; type: functional; procedure, shortened: as §2
Acinetobacter johnsonii [11] = test: Antibacterial activity against Acinetobacter johnsonii ATCC 17909 at 50 mg/ml after 24 hrs by agar diffusion test; type: functional; procedure, shortened: as §1
Penicillium chrysogenum [12] = test: Antifungal activity against Penicillium chrysogenum CECT 2802 at 50 mg/ml after 72 hrs by agar diffusion test; type: functional; procedure, shortened: as §3
HEK-293T = test: Cytotoxicity against human HEK293T cells after 72 hrs by MTT assay; type: cell-based
Procedure, shortened: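 293T cells in RPMI-1640 with 10% heat-inactivated FCS and 2 mM L-glutamine, 37 °C, 5% CO2. Cells seeded at 3.5 × 10⁵ cells/ml, grown 24 h, then exposed 72 h to DMSO-diluted compounds (final solvent ≤0.5%), ≥8 wells per concentration. MTT added 4 h, formazan dissolved in 5% HCOOH/2-propanol, absorbance read at 580 nm. IC50 obtained by sigmoidal nonlinear regression against untreated control.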

[13] = Selectivity index, ratio of IC50 for human HEK293T cells to MIC for Mycobacterium tuberculosis H37Rv; type: functional, HEK-293T
Bacillus [14] = test: Antibacterial activity against Bacillus idosus B 241 at 50 mg/ml after 24 hrs by agar diffusion test; type: functional; procedure, shortened: as §1
[15] = Solubility of the compound in deionized water; type: physicochemical
Escherichia coli [16] = test: Antibacterial activity against Escherichia coli ATCC 8739 at 50 mg/ml after 24 hrs by agar diffusion test; type: functional; procedure, shortened: as §1
Bacillus cereus [17] = test: Antibacterial activity against Bacillus cereus ATCC 11778 at 50 mg/ml after 24 hrs by agar diffusion test; type: functional; procedure, shortened: as §1
Bacillus subtilis [18] = test: Antibacterial activity against Bacillus subtilis ATCC 6633 at 2 mg/ml after 24 hrs by agar diffusion test; type: functional, organism-based; procedure, shortened: as §1
Micrococcus luteus [19] = test: Antibacterial activity against Sarcina lutea ATCC 9341 at 2 mg/ml after 24 hrs by agar diffusion test; type: functional, organism-based; procedure, shortened: as §1
Micrococcus luteus [20] = test: Antibacterial activity against Micrococcus luteus ATCC 9631 at 2 mg/ml after 24 hrs by agar diffusion test; type: functional, organism-based; procedure, shortened: as §1
Bacillus [21] = test: Antibacterial activity against Bacillus idosus B 241 at 2 mg/ml after 24 hrs by agar diffusion test; type: functional, organism-based; procedure, shortened: as §1
Penicillium chrysogenum [22] = test: Antifungal activity against Penicillium chrysogenum CECT 2802 at 2 mg/ml after 72 hrs by agar diffusion test; type: functional, organism-based; procedure, shortened: as §3
Acinetobacter johnsonii [23] = test: Antibacterial activity against Acinetobacter johnsonii ATCC 17909 at 2 mg/ml after 24 hrs by agar diffusion test; type: functional; procedure, shortened: as §1
Bacillus cereus [24] = test: Antibacterial activity against Bacillus cereus ATCC 11778 at 2 mg/ml after 24 hrs by agar diffusion test; type: functional, organism-based; procedure, shortened: as §1
Candida tropicalis [25] = test: Antifungal activity against Candida tropicalis ATCC 20336 at 2 mg/ml after 72 hrs by agar diffusion test; type: functional, organism-based; procedure, shortened: as §3
Staphylococcus aureus [26] = test: Antibacterial activity against Staphylococcus aureus NRRL B 313 at 2 mg/ml after 24 hrs by agar diffusion test; type: functional, organism-based; procedure, shortened: as §2
Priestia megaterium [27] = test: Antibacterial activity against Bacillus megaterium NRRL 1353895 at 2 mg/ml after 24 hrs by agar diffusion test; type: functional, organism-based; procedure, shortened: as §1
Bacillus mycoides [28] = test: Antibacterial activity against Bacillus mycoides DSMZ 274 at 2 mg/ml after 24 hrs by agar diffusion test; type: functional, organism-based; procedure, shortened: as §1
Saccharomyces cerevisiae [29] = test: Antifungal activity against Saccharomyces cerevisiae ATCC 9763 at 2 mg/ml after 72 hrs by agar diffusion test; type: functional, organism-based; procedure, shortened: as §3
Escherichia coli [30] = test: Antibacterial activity against Escherichia coli ATCC 8739 at 2 mg/ml after 24 hrs by agar diffusion test; type: functional, organism-based; procedure, shortened: as §1

## CC[C@H](CO)N1Cc2ccccc2C1=O
[1]
  Ratio: 5
Priestia megaterium [2]
  diameter of the inhibition zone (DIZ): inactive
Bacillus subtilis [3]
  diameter of the inhibition zone (DIZ): inactive
Bacillus mycoides [4]
  diameter of the inhibition zone (DIZ): inactive
Micrococcus luteus [5]
  diameter of the inhibition zone (DIZ): inactive
Micrococcus luteus [6]
  diameter of the inhibition zone (DIZ): inactive
[7]
  MIC: 0.97 µM (≈ 0.199 µg/mL)
Candida tropicalis [8]
  diameter of the inhibition zone (DIZ): inactive
Saccharomyces cerevisiae [9]
  diameter of the inhibition zone (DIZ): inactive
Staphylococcus aureus [10]
  diameter of the inhibition zone (DIZ): inactive
Acinetobacter johnsonii [11]
  diameter of the inhibition zone (DIZ): inactive
Penicillium chrysogenum [12]
  diameter of the inhibition zone (DIZ): inactive
HEK-293T
  IC50: 89 µM
[13]
  Selectivity Index: 91.8
Bacillus [14]
  diameter of the inhibition zone (DIZ): inactive
[15]
  solubility: 1000 µg/mL (≈ 4.87 mM)
Escherichia coli [16]
  diameter of the inhibition zone (DIZ): inactive
Bacillus cereus [17]
  diameter of the inhibition zone (DIZ): inactive

## CC[C@H](COC(C)=O)NC(c1ccccc1)(c1ccccc1)c1ccccc1
Priestia megaterium [2]
  diameter of the inhibition zone (DIZ): inactive
Bacillus subtilis [3]
  zone of inhibition at 50000 µg/mL: 13 mm
Bacillus mycoides [4]
  diameter of the inhibition zone (DIZ): inactive
Micrococcus luteus [5]
  diameter of the inhibition zone (DIZ): inactive
Micrococcus luteus [6]
  diameter of the inhibition zone (DIZ): inactive
[7]
  MIC: 13.4 µM (≈ 5 µg/mL)
Candida tropicalis [8]
  diameter of the inhibition zone (DIZ): inactive
Saccharomyces cerevisiae [9]
  diameter of the inhibition zone (DIZ): inactive
Staphylococcus aureus [10]
  diameter of the inhibition zone (DIZ): inactive
Acinetobacter johnsonii [11]
  diameter of the inhibition zone (DIZ): inactive
Penicillium chrysogenum [12]
  diameter of the inhibition zone (DIZ): inactive
HEK-293T
  IC50: 114 µM
[13]
  Selectivity Index: 8.5
Bacillus [14]
  diameter of the inhibition zone (DIZ): inactive
[15]
  solubility: < 1000 µg/mL
Escherichia coli [16]
  diameter of the inhibition zone (DIZ): inactive
Bacillus cereus [17]
  diameter of the inhibition zone (DIZ): inactive

## CC[C@H](CO)NP(=O)(c1ccccc1)c1ccccc1
[1]
  Ratio: 5
Priestia megaterium [2]; NRRL 1353895, 24 h, read-out: DIZ
  zone of inhibition at 50000 µg/mL: 16 mm
Bacillus subtilis [3]
  zone of inhibition at 50000 µg/mL: 18 mm
Bacillus mycoides [4]; DSMZ 274, 24 h, read-out: DIZ
  zone of inhibition at 50000 µg/mL: 15 mm
Micrococcus luteus [5]; ATCC 9631, 24 h, read-out: DIZ
  zone of inhibition at 50000 µg/mL: 15 mm
Micrococcus luteus [6]; ATCC 9341, 24 h, read-out: DIZ
  zone of inhibition at 50000 µg/mL: 18 mm
[7]
  MIC: 0.69 µM (≈ 0.2 µg/mL)
Candida tropicalis [8]; ATCC 20336, 72 h, read-out: DIZ
  zone of inhibition at 50000 µg/mL: 22 mm
Saccharomyces cerevisiae [9]; ATCC 9763, 72 h, read-out: DIZ
  zone of inhibition at 50000 µg/mL: 16 mm
Staphylococcus aureus [10]; NRRL B 313, 24 h, read-out: DIZ
  zone of inhibition at 50000 µg/mL: 18 mm
Acinetobacter johnsonii [11]; ATCC 17909, 24 h, read-out: DIZ
  zone of inhibition at 50000 µg/mL: 17 mm
HEK-293T
  IC50: 155 µM
[13]
  Selectivity Index: 224.6
Bacillus [14]; B 241, 24 h, read-out: DIZ
  zone of inhibition at 50000 µg/mL: 15 mm
[15]
  solubility: < 1000 µg/mL
Escherichia coli [16]
  diameter of the inhibition zone (DIZ): inactive
Bacillus cereus [17]; ATCC 11778, 24 h, read-out: DIZ
  zone of inhibition at 50000 µg/mL: 15 mm

## CC[C@H](CO)N1C(=O)c2ccccc2C1=O
Bacillus subtilis [18]
  diameter of the inhibition zone (DIZ): inactive
Micrococcus luteus [19]
  diameter of the inhibition zone (DIZ): inactive
Priestia megaterium [2]
  diameter of the inhibition zone (DIZ): inactive
Bacillus subtilis [3]
  diameter of the inhibition zone (DIZ): inactive
Bacillus mycoides [4]
  diameter of the inhibition zone (DIZ): inactive
Micrococcus luteus [20]
  diameter of the inhibition zone (DIZ): inactive
Micrococcus luteus [5]
  diameter of the inhibition zone (DIZ): inactive
Micrococcus luteus [6]
  diameter of the inhibition zone (DIZ): inactive
[7]
  MIC: > 22.8 µM
Bacillus [21]
  diameter of the inhibition zone (DIZ): inactive
Penicillium chrysogenum [22]
  diameter of the inhibition zone (DIZ): inactive
Candida tropicalis [8]
  diameter of the inhibition zone (DIZ): inactive
Acinetobacter johnsonii [23]
  diameter of the inhibition zone (DIZ): inactive
Bacillus cereus [24]
  diameter of the inhibition zone (DIZ): inactive
Saccharomyces cerevisiae [9]
  diameter of the inhibition zone (DIZ): inactive
Staphylococcus aureus [10]
  diameter of the inhibition zone (DIZ): inactive
Acinetobacter johnsonii [11]
  diameter of the inhibition zone (DIZ): inactive
Candida tropicalis [25]
  diameter of the inhibition zone (DIZ): inactive
Staphylococcus aureus [26]
  diameter of the inhibition zone (DIZ): inactive
Penicillium chrysogenum [12]
  diameter of the inhibition zone (DIZ): inactive
Priestia megaterium [27]
  diameter of the inhibition zone (DIZ): inactive
Bacillus mycoides [28]
  diameter of the inhibition zone (DIZ): inactive
Bacillus [14]
  diameter of the inhibition zone (DIZ): inactive
Saccharomyces cerevisiae [29]
  diameter of the inhibition zone (DIZ): inactive
Escherichia coli [30]
  diameter of the inhibition zone (DIZ): inactive
Escherichia coli [16]; ATCC 8739, 24 h, read-out: DIZ
  zone of inhibition at 50000 µg/mL: 11 mm
Bacillus cereus [17]
  diameter of the inhibition zone (DIZ): inactive
